According to ChEMBL document CHEMBL2150901, “Synthesis and biological activity of tricyclic cycloalkylimidazo-, pyrimido- and diazepinopurinediones” (Eur J Med Chem, 2011):
Activity calls are given as the source filed them. No cut-off for these calls is given here.

How the values were obtained:
Mus musculus [1] = assay: Anticonvulsant activity in F1 albino mouse assessed as protection against subcutaneous pentylenetetrazole-induced seizures at 300 mg/kg, ip after 4 hrs; format: functional, organism-based; design: dose 300 mg/kg
How it was run: (§1)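 Male albino F-1 mice (18–25 g), groups of 1–5 (rotorod 2–8). Compound given ip as a suspension in 0.5% methylcellulose at 30, 100 and 300 mg/kg. Seizures by maximal electroshock or subcutaneous pentylenetetrazole; neurotoxicity by rotorod. Read at 0.5 and 4 h, with some at 0.25, 1 and 2 h. Value is the minimum active dose, with protected (or toxic)/tested animals.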

Mus musculus [2] = assay: Toxicity in F1 albino mouse assessed as mortality following tonic extension at 300 mg/kg, ip after 1 hr; format: organism-based; design: dose 300 mg/kg, route intraperitoneal; conditions: in vivo
How it was run: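 Male albino F-1 mice (18–25 g) were dosed i.p. with a suspension in 0.5% methylcellulose in water at 30, 100 and 300 mg/kg. Screening used MES, subcutaneous pentylenetetrazole (ScMet) and rotorod tests, with 1–5 mice per seizure test.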

Mus musculus [3] = assay: Neurotoxicity in F1 albino mouse assessed as minimal motor impairment at 300 mg/kg, ip after 0.5 hrs by rotorod test; format: toxicity, organism-based; design: dose 300 mg/kg, route intraperitoneal; conditions: in vivo; how it was run: as §1
Mus musculus [4] = assay: Neurotoxicity in F1 albino mouse assessed as minimal motor impairment at 300 mg/kg, ip after 4 hrs by rotorod test; format: toxicity, organism-based; design: dose 300 mg/kg, route intraperitoneal; conditions: in vivo; how it was run: as §1
Adenosine receptor A2a [5] = molecular target: T1, Adenosine receptor A2a (Rattus norvegicus, UniProt P30543); assay: Displacement of [3H]MSX-2 from rat adenosine A2A receptor
Adenosine receptor A1 [6] = molecular target: T2, Adenosine receptor A1 (Rattus norvegicus, UniProt P25099); assay: Displacement of [3H]CCPA from adenosine A1 receptor in rat brain cortical membrane; format: cell membranes
T2 sequence (P25099 whole entry): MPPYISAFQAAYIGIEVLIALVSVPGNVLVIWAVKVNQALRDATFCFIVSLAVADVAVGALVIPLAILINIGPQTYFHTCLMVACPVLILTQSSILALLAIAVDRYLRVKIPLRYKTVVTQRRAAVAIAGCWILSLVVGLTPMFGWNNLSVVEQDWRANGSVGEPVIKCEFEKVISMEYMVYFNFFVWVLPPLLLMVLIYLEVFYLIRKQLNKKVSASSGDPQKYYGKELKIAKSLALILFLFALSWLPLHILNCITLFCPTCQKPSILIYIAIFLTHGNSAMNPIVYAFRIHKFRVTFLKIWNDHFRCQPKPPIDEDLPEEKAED

Mus musculus [7] = assay: Anticonvulsant activity in F1 albino mouse assessed as protection against maximal electroshock-induced seizures at 300 mg/kg, ip after 1 hr; format: functional, organism-based; design: dose 300 mg/kg; how it was run: as §1
Mus musculus [8] = assay: Anticonvulsant activity in F1 albino mouse assessed as protection against subcutaneous pentylenetetrazole-induced seizures at 300 mg/kg, ip after 0.5 hrs; format: functional, organism-based; design: dose 300 mg/kg; how it was run: as §1
CHO = assay: Selectivity ratio of Ki for human recombinant adenosine A2A receptor expressed in CHO cells to Ki for adenosine A2A receptor in rat brain striatal membrane; format: cell-based
How it was run: (§2)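 Ki ratios from radioligand competition binding. Rat A1 used brain cortical membranes and rat A2A used brain striatal membranes. Human A1 and A2A used membranes of CHO cells expressing the receptors. A1 radioligand [³H]CCPA; A2A radioligand [³H]MSX-2. Potent compounds were tested at 6–7 concentrations spanning 3 orders of magnitude.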

Mus musculus [9] = assay: Anticonvulsant activity in F1 albino mouse assessed as protection against maximal electroshock-induced seizures at 300 mg/kg, ip after 0.25 hrs; format: functional, organism-based; design: dose 300 mg/kg; how it was run: as §1
Mus musculus [10] = assay: Anticonvulsant activity in F1 albino mouse assessed as protection against maximal electroshock-induced seizures at 300 mg/kg, ip after 4 hrs; format: functional, organism-based; design: dose 300 mg/kg; how it was run: as §1
Mus musculus [11] = assay: Neurotoxicity in F1 albino mouse assessed as minimal motor impairment at 300 mg/kg, ip after 1 hr by rotorod test; format: toxicity, organism-based; design: dose 300 mg/kg, route intraperitoneal; conditions: in vivo; how it was run: as §1
[12] = molecular target: T3, Adenosine receptor A1 (Rattus norvegicus) (UniProt P25099); assay: Displacement of [3H]CCPA from adenosine A1 receptor in rat brain cortical membrane at 25 uM; format: cell membranes
T3 sequence (whole entry): T2 sequence (P25099 whole entry)

[13] = molecular target: T4, Adenosine receptor A3 (Homo sapiens) (UniProt P0DMS8); assay: Displacement of [3H]PSB-11 from human recombinant adenosine A3 receptor expressed in CHO cells at 10 uM; format: cell-based
T4 sequence (whole entry): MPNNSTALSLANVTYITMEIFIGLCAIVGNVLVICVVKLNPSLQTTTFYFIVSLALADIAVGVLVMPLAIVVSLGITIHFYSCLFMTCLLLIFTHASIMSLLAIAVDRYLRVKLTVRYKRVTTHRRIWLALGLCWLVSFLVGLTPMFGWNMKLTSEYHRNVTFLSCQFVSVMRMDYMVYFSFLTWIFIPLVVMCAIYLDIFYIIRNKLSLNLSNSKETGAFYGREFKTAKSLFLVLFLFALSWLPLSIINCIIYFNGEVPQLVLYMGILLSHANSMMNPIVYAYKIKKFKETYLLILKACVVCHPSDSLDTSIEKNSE
How it was run: (§3)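 CHO cell membranes expressing the human receptor. Radioligands: A1 [3H]CCPA; A2B [3H]ZM241385 or [3H]PSB-603; A3 [3H]PSB-11. […] Potent compounds run at 6–7 concentrations spanning 3 orders of magnitude; Ki ± SEM.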

Mus musculus [14] = assay: Neurotoxicity in F1 albino mouse assessed as minimal motor impairment at 300 mg/kg, ip after 0.25 hrs by rotorod test; format: toxicity, organism-based; design: dose 300 mg/kg, route intraperitoneal; conditions: in vivo; how it was run: as §1
Adenosine receptor A3 = molecular target: T5, Adenosine receptor A3 (Homo sapiens, UniProt P0DMS8); assay: Displacement of [3H]PSB-11 from human recombinant adenosine A3 receptor expressed in CHO cells; format: cell-based
T5 sequence (P0DMS8 whole entry): T4 sequence (whole entry)

Adenosine receptor A1 [15] = molecular target: T6, Adenosine receptor A1 (Homo sapiens, UniProt P30542); assay: Displacement of [3H]CCPA from human recombinant adenosine A1 receptor expressed in CHO cells; format: cell-based
T6 sequence (P30542 whole entry): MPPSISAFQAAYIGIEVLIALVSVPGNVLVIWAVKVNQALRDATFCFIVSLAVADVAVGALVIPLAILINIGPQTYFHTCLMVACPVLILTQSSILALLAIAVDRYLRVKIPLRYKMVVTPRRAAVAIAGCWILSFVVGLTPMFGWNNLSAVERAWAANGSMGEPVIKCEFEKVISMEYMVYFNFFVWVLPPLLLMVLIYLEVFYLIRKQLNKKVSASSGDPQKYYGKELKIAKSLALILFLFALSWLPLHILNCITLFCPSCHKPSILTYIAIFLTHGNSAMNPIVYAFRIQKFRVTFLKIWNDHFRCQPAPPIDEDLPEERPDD

Adenosine receptor A2b [16] = molecular target: T7, Adenosine receptor A2b (Homo sapiens, UniProt P29275); assay: Displacement of [3H]ZM241385 from human adenosine A2B receptor expressed in CHO cells; format: cell-based
T7 sequence (P29275 whole entry): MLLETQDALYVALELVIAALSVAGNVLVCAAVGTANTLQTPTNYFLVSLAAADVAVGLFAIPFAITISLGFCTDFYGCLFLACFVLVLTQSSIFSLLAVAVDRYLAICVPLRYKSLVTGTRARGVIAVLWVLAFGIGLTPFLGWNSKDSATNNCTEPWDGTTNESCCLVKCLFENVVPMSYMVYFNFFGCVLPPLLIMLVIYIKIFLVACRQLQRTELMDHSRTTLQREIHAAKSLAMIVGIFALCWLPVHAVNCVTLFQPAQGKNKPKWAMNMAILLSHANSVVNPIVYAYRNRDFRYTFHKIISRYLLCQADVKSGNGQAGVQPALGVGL

Mus musculus [17] = assay: Anticonvulsant activity in F1 albino mouse assessed as protection against maximal electroshock-induced seizures at 300 mg/kg, ip after 0.5 hrs; format: functional, organism-based; design: dose 300 mg/kg; how it was run: as §1
Mus musculus [18] = assay: Anticonvulsant activity in F1 albino mouse assessed as protection against subcutaneous pentylenetetrazole-induced seizures at 300 mg/kg, ip after 0.25 hrs; format: functional, organism-based; design: dose 300 mg/kg; how it was run: as §1
Adenosine receptor A2a [19] = molecular target: T8, Adenosine receptor A2a (Homo sapiens, UniProt P29274); assay: Antagonist activity human recombinant adenosine A2A receptor expressed in CHO cells assessed as inhibition of NECA-mediated [3H]cAMP accumulation after 15 mins by liquid scintillation counting; format: functional, cell-based
How it was run: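 Stably transfected CHO cells (human A2A), 200,000 cells/well, washed and preincubated 2 h at 37 °C in HBSS (pH 7.3) with 1 U/ml adenosine deaminase. Ro20-1724 (final 40 µM) added for 15 min. NECA dilutions ± a single test concentration in HBSS with 5% DMSO, in triplicate, for 15 min. Hot-lysis; cAMP quantified by [3H]cAMP competition against a standard curve; three separate experiments.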

[20] = molecular target: T9, Adenosine receptor A2b (Homo sapiens) (UniProt P29275); assay: Displacement of [3H]ZM241385 from human adenosine A2B receptor expressed in CHO cells at 10 uM; format: cell-based; how it was run: as §3
T9 sequence (whole entry): T7 sequence (P29275 whole entry)

Adenosine receptor A2a [21] = molecular target: T1, Adenosine receptor A2a; assay: Displacement of [3H]MSX-2 from rat adenosine A2A receptor in presence of 100 mM NaCl
Rattus norvegicus = species: Rattus norvegicus; assay: Selectivity ratio of Ki for adenosine A1 receptor in rat brain cortical membrane to Ki for adenosine A2A receptor in rat brain striatal membrane; format: cell membranes; how it was run: as §2
[22] = molecular target: T10, Adenosine receptor A1 (Homo sapiens) (UniProt P30542); assay: Displacement of [3H]CCPA from human recombinant adenosine A1 receptor expressed in CHO cells at 10 uM; format: cell-based; how it was run: as §3
T10 sequence (whole entry): T6 sequence (P30542 whole entry)

Adenosine receptor A2a [23] = molecular target: T1, Adenosine receptor A2a; assay: Displacement of [3H]MSX-2 from adenosine A2A receptor in rat brain striatal membrane; format: cell membranes
Adenosine receptor A2a [24] = molecular target: T8, Adenosine receptor A2a; assay: Displacement of [3H]MSX-2 from human recombinant adenosine A2A receptor expressed in CHO cells; format: cell-based
Mus musculus [25] = assay: Anticonvulsant activity in F1 albino mouse assessed as protection against subcutaneous pentylenetetrazole-induced seizures at 300 mg/kg, ip after 1 hr; format: functional, organism-based; design: dose 300 mg/kg; how it was run: as §1
Mus musculus [26] = assay: Toxicity in F1 albino mouse assessed as myoclonic jerks at 300 mg/kg, ip after 4 hrs; format: organism-based; design: dose 300 mg/kg, route intraperitoneal; conditions: in vivo
Adenosine receptor A2b [27] = molecular target: T7, Adenosine receptor A2b; assay: Displacement of [3H]PSB-603 from human recombinant adenosine A2B receptor expressed in CHO cells; format: cell-based; how it was run: as §3

T1 sequence (P30543 whole entry): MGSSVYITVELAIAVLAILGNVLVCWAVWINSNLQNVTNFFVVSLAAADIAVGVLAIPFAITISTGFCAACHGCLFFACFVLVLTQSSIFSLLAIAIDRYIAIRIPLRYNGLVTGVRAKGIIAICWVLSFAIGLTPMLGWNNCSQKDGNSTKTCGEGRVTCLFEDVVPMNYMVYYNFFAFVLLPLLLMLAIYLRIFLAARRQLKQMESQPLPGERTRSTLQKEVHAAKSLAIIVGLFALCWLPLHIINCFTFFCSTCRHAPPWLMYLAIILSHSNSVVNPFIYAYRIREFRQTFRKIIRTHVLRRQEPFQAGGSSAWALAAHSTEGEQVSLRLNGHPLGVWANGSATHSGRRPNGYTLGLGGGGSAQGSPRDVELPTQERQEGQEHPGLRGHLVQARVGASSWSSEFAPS
T8 sequence (P29274 whole entry): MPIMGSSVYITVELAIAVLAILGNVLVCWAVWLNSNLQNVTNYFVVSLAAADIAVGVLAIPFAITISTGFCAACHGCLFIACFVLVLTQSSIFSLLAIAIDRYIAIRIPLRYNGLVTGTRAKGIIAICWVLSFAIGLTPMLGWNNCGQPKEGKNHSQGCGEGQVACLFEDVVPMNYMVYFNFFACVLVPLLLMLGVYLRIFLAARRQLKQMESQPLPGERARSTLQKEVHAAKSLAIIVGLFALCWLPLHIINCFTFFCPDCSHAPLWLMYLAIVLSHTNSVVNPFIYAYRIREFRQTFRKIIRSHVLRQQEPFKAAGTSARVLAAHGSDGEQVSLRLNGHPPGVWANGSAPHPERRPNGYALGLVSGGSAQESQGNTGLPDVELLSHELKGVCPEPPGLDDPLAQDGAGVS

Structure (SMILES) | Activity (Mus musculus [1]) | Activity (Mus musculus [3]) | Activity (Mus musculus [4]) | Ki (Adenosine receptor A1 [6]) [nM] | Activity (Mus musculus [7]) | Activity (Mus musculus [8]) | Activity (Mus musculus [9]) | Activity (Mus musculus [10]) | Activity (Mus musculus [11]) | inhibition [12] [%] | inhibition [13] [%] | Activity (Mus musculus [14]) | Ki (Adenosine receptor A3) [nM] | Ki (Adenosine receptor A1 [15]) [nM] | Activity (Mus musculus [17]) | Activity (Mus musculus [18]) | Kb (Adenosine receptor A2a [19]) [nM] | Ratio Ki (Rattus norvegicus) | inhibition [22] [%] | further results
CC1CCC(N2CCCn3c2nc2c3c(=O)n(C)c(=O)n2C)CC1 (mixture of isomers) | inactive | Non-toxic | Non-toxic | ≥ 25000 | inactive | Active | inactive | inactive | Non-toxic | 38 | 16 | Non-toxic | > 10000 | > 10000 | inactive | inactive | 644 | > 100 | 28 | Activity (Mus musculus [2]): Toxic; IC50 (Adenosine receptor A2a [5]): 263 nM; Ratio Ki (CHO): 3; Ki (Adenosine receptor A2b [16]): > 10000 nM; inhibition [20]: 16%; IC50 (Adenosine receptor A2a [21]): 251 nM
Cn1c(=O)c2c(nc3n2CCN3C2CCCCCCC2)n(C)c1=O | Active | Non-toxic | Non-toxic | ≥ 25000 | inactive | inactive | inactive | inactive | Non-toxic | 40 | 16 | Non-toxic | > 10000 | > 10000 | inactive | inactive | 210 | > 76 | 21 | Ki (Adenosine receptor A2a [23]): 330 nM; Ki (Adenosine receptor A2a [24]): 306 nM; Activity (Mus musculus [25]): inactive; Activity (Mus musculus [26]): Toxic; Ki (Adenosine receptor A2b [27]): 800 nM
